A short description of series [1]: Cytotoxicity against human PBMC after 7 days by XTT assay. Type of series: cell-based. The following applies: PBMC (peripheral blood mononuclear cells). The essentials: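 Confluent PBMCs were exposed to a range of compound concentrations for 7 days, and viability was then read by XTT. CC50 is the concentration giving 50% cytotoxicity relative to untreated controls. Mean ± SD of three independent experiments.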

Series [2] relates to Human immunodeficiency virus 1. Kind of series: Antiviral activity against R5-tropic Human immunodeficiency virus 1 Ba-L subtype B infected in human PBMC assessed as inhibition of viral replication after 7 days by ELISA. Type of series: functional, organism-based. The following applies: 168 h. The essentials:
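Phytohemagglutinin-stimulated PBMCs (2–3 days), then kept in medium with recombinant human IL-2, infected with HIV-1 Ba-L (R5-tropic, subtype B) and treated with a range of concentrations (µM). After 7 days, p24 antigen in culture supernatants was measured by capture ELISA. EC50 is the concentration reducing replication 50% versus infected controls. Mean ± SD of three independent experiments. AZT positive control.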

The nature of series [3]: Selectivity ratio of CC50 for human PBMC to EC50 for R5-tropic Human immunodeficiency virus 1 Ba-L subtype B. The essentials:
(§1)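 Selectivity index is calculated as CC50 (XTT viability in PBMCs, 7 days) divided by EC50 (p24 ELISA, HIV-1 Ba-L-infected PBMCs, 7 days).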

Series [4] concerns Human immunodeficiency virus 1. Nature of the series: Antiviral activity against Human immunodeficiency virus 1 Ba-L infected in macrophages assessed as inhibition of viral replication. Type of series: functional, organism-based.
Series [5] relates to Human immunodeficiency virus 1. Kind of series: Antiviral activity against Human immunodeficiency virus 1 infected in human PBMC assessed as inhibition of viral replication. Type of series: functional, organism-based. The essentials:
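Human PBMCs stimulated with phytohemagglutinin for 2–3 days, then kept in medium with recombinant human IL-2. Cells infected with HIV-1 Ba-L (R5-tropic, subtype B) and exposed to a range of compound concentrations for seven days. Supernatant p24 antigen measured by capture ELISA. EC50 is the concentration giving 50% less replication than infected controls. Mean ± SD of three independent experiments.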

The nature of series [6]: Selectivity ratio of CC50 for human PBMC to EC50 for Human immunodeficiency virus 1 Ba-L. The essentials: as §1
Series [7] deals with Human immunodeficiency virus type 1 reverse transcriptase (Human immunodeficiency virus 1, UniProt Q72547). Nature of the series: Inhibition of Human immunodeficiency virus 1 reverse transcriptase.

Take `CCOC(=O)c1cn(CP(=O)(OC(C)C)OC(C)C)c2ccc(Cl)cc2c1=O`: the CC50 (as a rule, the concentration at which the toxic effect on the cells reaches its halfway point) at 168 h in series [1] is 1240 µM. For the same compound, in series [2], the concentration giving a half-maximal response (EC50) – broadly, the concentration giving half of the maximal effect – was 8.1 µM. Besides, the “Ratio CC50/EC50” value in series [3] is 152.4.

Compound `CCOC(=O)c1cn(CP(=O)(OC(C)C)OC(C)C)c2ccccc2c1=O` displayed a CC50 at 168 h in series [1] of 2310 µM. For the same compound, the EC50 in series [2] worked out at 7.3 µM. Moreover, the “Ratio CC50/EC50” value in series [3] worked out at 316.4.

With `CCOC(=O)c1cn(CP(=O)(OC(C)C)OC(C)C)c2cc(Cl)ccc2c1=O`, the CC50 at 168 h in series [1] amounted to 828 µM. Besides, the EC50 in series [2] is 21 µM. Further, the “Ratio CC50/EC50” value in series [3] was found to be 39.4.

`CCOC(=O)c1cn(CP(=O)(OC(C)C)OC(C)C)c2ccc(Br)cc2c1=O`: half-maximal cytotoxicity in series [1] (CC50 at 168 h) was put at 802 µM. Also, the EC50 in series [2] came to 56 µM. In series [3], the “Ratio CC50/EC50” value worked out at 14.3.

For the compound `CCOC(=O)c1cn(CP(=O)(OC(C)C)OC(C)C)c2cc(Br)ccc2c1=O`, the midpoint of cytotoxicity in series [1], the CC50 at 168 h, lay at 731 µM. In series [2], the concentration giving a half-maximal response (EC50) was determined as 61.2 µM. Besides, the “Ratio CC50/EC50” value in series [3] was 11.9.

As to `CCOC(=O)c1cn(CP(=O)(OC(C)C)OC(C)C)c2ccc(F)cc2c1=O`, in series [1], the CC50 at 168 h amounted to 2500 µM. For the same compound, in series [2], the EC50 came to 0.4 µM. In addition, the “Ratio CC50/EC50” value in series [3] is reported as 6240.

As to `CCOC(=O)c1cn(CP(=O)(OC(C)C)OC(C)C)c2cc(F)ccc2c1=O`, the cytotoxic concentration (CC50) at 168 h in series [1] was 2940 µM. Besides, the EC50 in series [2] is 0.2 µM. Besides, in series [3], the “Ratio CC50/EC50” value is 14675.

`CCOC(=O)c1cn(CP(=O)(OC(C)C)OC(C)C)c2ccc(C)cc2c1=O` showed a CC50 at 168 h in series [1] of 1320 µM. For the same compound, the EC50 in series [2] came to 21.3 µM. Further, the “Ratio CC50/EC50” value in series [3] was 61.3.

Turning to `CCOC(=O)c1cn(CP(=O)(OC(C)C)OC(C)C)c2cc(C)ccc2c1=O`, the midpoint of cytotoxicity in series [1], the CC50 at 168 h, lay at 1120 µM. Besides, the EC50 in series [2] was found to be 9 µM. The “Ratio CC50/EC50” value in series [3] is reported as 123.9.

In turn, `CCOC(=O)c1cn(CP(=O)(OC(C)C)OC(C)C)c2ccc([N+](=O)[O-])cc2c1=O` gave a CC50 at 168 h in series [1] of 931 µM. The EC50 in series [2] came out at 38 µM.

For `CCOC(=O)c1cn(CP(=O)(OC(C)C)OC(C)C)c2cc([N+](=O)[O-])ccc2c1=O`, it took 812 µM to reach half-maximal cytotoxicity in series [1] (CC50 at 168 h). In addition, in series [2], the EC50 was determined as 22 µM. The “Ratio CC50/EC50” value in series [3] stood at 36.9.

As for `O=C(O)c1cn([C@@H]2O[C@H](CO)[C@@H](O)[C@H]2O)c2ccc(Cl)cc2c1=O`, the values for the EC50 in series [4] and in series [5] were 4.9 µM and 1.5 µM, respectively. In addition, the “Ratio CC50/EC50” value in series [6] was 1134. In addition, the affinity in series [7], expressed as Ki, was 0.5 µM.

The compound `Cc1cn([C@H]2C[C@H](N=[N+]=[N-])[C@@H](CO)O2)c(=O)[nH]c1=O` [ZIDOVUDINE] displayed a CC50 at 168 h in series [1] of 128 µM. Also, in series [2], the EC50 is 0.16 µM.

Values taken from ChEMBL document CHEMBL2057117, “Oxoquinoline acyclonucleoside phosphonate analogues as a new class of specific inhibitors of human immunodeficiency virus type 1” (Bioorg Med Chem Lett, 2012).
